Experimental data published in ChEMBL document CHEMBL4392827, “Tryptamine derivatives disarm colistin resistance in polymyxin-resistant gram-negative bacteria” (Bioorg Med Chem, 2019).

Assays:
Klebsiella pneumoniae [1] = assay: Toxicity in Klebsiella pneumoniae B9 after 18 hrs by broth microdilution assay; assay type: organism-based
Procedure, shortened: (§1)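 Single-agent MIC per CLSI broth microdilution. Cells from a 4–6 h culture in cation-adjusted Mueller-Hinton broth adjusted to 5 ×10^5 CFU/mL. Compound (DMSO stock) added to 200 μM top concentration and twofold serially diluted six times, with an untreated control row. Plates sealed and incubated stationary at 37°C for 18 h before MIC read.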

Acinetobacter baumannii [2] = assay: Toxicity in Acinetobacter baumannii 4106 after 18 hrs by broth microdilution assay; assay type: organism-based; settings: in vitro; procedure, shortened: as §1
Acinetobacter baumannii [3] = assay: Potentiation of colistin-induced antimicrobial activity against colistin-resistant Acinetobacter baumannii 4106 assessed as fold reduction in colistin MIC at 60 uM after 18 hrs by broth microdilution assay; assay type: functional
Procedure, shortened: (§2)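 Checkerboard-style resensitization following adapted CLSI broth microdilution. Bacteria were grown 4–6 h in CAMHB and subcultured to 5×10^5 CFU/mL. Adjuvant was added from DMSO stock and held constant while colistin was serially diluted in the dosed subculture. Plates were incubated stationary at 37°C for 18 h, then MICs were read. Fold reduction was taken relative to the colistin MIC without adjuvant.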

Escherichia coli [4] = assay: Toxicity in Escherichia coli ATCC 25922 after 18 hrs by broth microdilution assay; assay type: organism-based; settings: in vitro; procedure, shortened: as §1
Acinetobacter baumannii [5] = assay: Toxicity in Acinetobacter baumannii ATCC 17978 expressing mcr1 gene after 18 hrs by broth microdilution assay; assay type: organism-based; procedure, shortened: as §1
Klebsiella pneumoniae [6] = assay: Potentiation of colistin-induced antimicrobial activity against colistin-resistant Klebsiella pneumoniae B9 assessed as fold reduction in colistin MIC at 60 uM after 18 hrs by broth microdilution assay; assay type: functional; procedure, shortened: as §2
Acinetobacter baumannii [7] = assay: Potentiation of colistin-induced antimicrobial activity against colistin-resistant Acinetobacter baumannii ATCC 17978 expressing mcr1 gene assessed as fold reduction in colistin MIC at 60 uM after 18 hrs by broth microdilution assay; assay type: functional; procedure, shortened: as §2
Escherichia coli [8] = assay: Potentiation of colistin-induced antimicrobial activity against colistin-resistant Escherichia coli ATCC 25922 expressing mcr1 gene assessed as fold reduction in colistin MIC at 60 uM after 18 hrs by broth microdilution assay; assay type: functional; procedure, shortened: as §2

SMILES	MIC (Klebsiella pneumoniae [1]) [µM]	MIC (Acinetobacter baumannii [2]) [µM]	fold change (FC) (Acinetobacter baumannii [3])	MIC (Escherichia coli [4]) [µM]	MIC (Acinetobacter baumannii [5]) [µM]	fold change (FC) (Klebsiella pneumoniae [6])	fold change (FC) (Acinetobacter baumannii [7])	fold change (FC) (Escherichia coli [8])
O=C(NCCc1cn(Cc2ccccc2)c2ccccc12)c1cc(Br)c(Br)[nH]1	> 200	> 200	0	> 200	> 200	0	0	0
O=C(NCCc1c[nH]c2ccccc12)c1cc(Cl)c[nH]1			16			8	2	2
O=C(NCc1c[nH]c2ccccc12)c1cc(I)c(I)[nH]1			0			0	0	0
O=C(NCCc1c[nH]c2ccccc12)c1cc(Cl)c(Cl)[nH]1			256			1024	32	8
O=C(NCCc1c[nH]c2ccccc12)c1cc(Br)c(Br)o1			64			512	16	2
O=C(NCCc1c[nH]cn1)c1cc(Br)c(Br)[nH]1	> 200	> 200	8	> 200	> 200	0	0	0
O=C(NCCc1c[nH]c2ccccc12)c1sccc1Br			64			128	4	2
O=C(NCCc1c[nH]c2ccccc12)c1ccc[nH]1			2			0	2	0
Cn1cc(CCNC(=O)c2cc(Br)c(Br)[nH]2)c2ccccc21	> 200	> 200	4	> 200	> 200	0	0	0
Cn1c(C(=O)NCCc2c[nH]c3ccccc23)cc(Br)c1Br			32			256	16	2
COc1ccc2[nH]cc(CCNC(=O)c3cc(Br)c(Br)[nH]3)c2c1	> 200	> 200	128	> 200	> 200	128	8	2
O=C(NCCc1c[nH]c2ccccc12)c1cc(Br)c(Br)s1			32			512	16	2
O=C(NCCc1c[nH]c2ccccc12)c1cc(Br)c[nH]1			64			128	16	2
Cn1cc(Br)cc1C(=O)NCCc1c[nH]c2ccccc12			32			4	4	2
